What was measured:
Assay type in all cases: ADME, organism-based
[1] = Volume of distribution at steady state in MRP2 knockout Sprague-Dawley rat at 1 mg/kg, iv by LC-MS/MS analysis; parameters: dose 1 mg/kg, route intravenous; conditions: in vivo, read-out: Vdss
In short: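 Male Sprague-Dawley rats (knockout or wild type matched for age and weight), femoral artery and vein cannulated, at least 2 days recovery. Crossover design: IV bolus 1 mg/kg on day 0 (saline with 0.2 M equivalents HCl), oral gavage 10 mg/kg on day 3 (water with 0.2 M equivalents HCl). Arterial plasma sampled to 24 h (Mdr1a oral arm to 4 h). Analysed by LC-MS/MS and noncompartmental analysis.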

[2] = Drug excretion in bile duct-cannulated wild-type Sprague-Dawley rat bile at 1 mg/kg, iv up to 24 hrs; parameters: dose 1 mg/kg, route intravenous; conditions: read-out: Drug excretion
In short: (§1)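 Male Sprague-Dawley rats with bile-duct and femoral cannulation, housed in metabolism cages. Given an IV bolus of 1 mg/kg in 2 ml/kg 50% Cremophor EL in ethanol. Urine, bile and feces collected in toto 0–24 h, with cage wash at 24 h. Amounts quantified by LC-MS/MS and expressed as % of dose; n=6–12.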

[3] = Drug excretion in bile duct-cannulated wild-type Sprague-Dawley rat feces at 1 mg/kg, iv up to 24 hrs; parameters: dose 1 mg/kg, route intravenous; conditions: faeces, read-out: Drug excretion; in short: as §1
[4] = Drug excretion in bile duct-cannulated MDR1A knockout Sprague-Dawley rat feces at 1 mg/kg, iv up to 24 hrs; parameters: dose 1 mg/kg, route intravenous; conditions: faeces, read-out: Drug excretion; in short: as §1
[5] = Drug excretion in bile duct-cannulated BCRP knockout Sprague-Dawley rat feces at 1 mg/kg, iv up to 24 hrs; parameters: dose 1 mg/kg, route intravenous; conditions: faeces, read-out: Drug excretion; in short: as §1
[6] = Drug excretion in bile duct-cannulated MRP2 knockout Sprague-Dawley rat feces at 1 mg/kg, iv up to 24 hrs; parameters: dose 1 mg/kg, route intravenous; conditions: faeces, read-out: Drug excretion; in short: as §1
[7] = AUC (infinity) in wild-type Sprague-Dawley rat at 5 mg/kg, po by LC-MS/MS analysis; parameters: time infinity, dose 5 mg/kg, route oral; conditions: plasma
In short: (§2)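 Male Sprague-Dawley rats (knockouts age- and weight-matched to wild type), femoral-artery and vein cannulated, recovered ≥2 days. IV/oral crossover: 1 mg/kg IV bolus on day 0, then after a 3-day washout 5 mg/kg oral gavage in 10 ml/kg 50% Cremophor EL in ethanol. Arterial plasma 0–24 h, protein-precipitated, LC-MS/MS (positive ion, 1–5000 ng/ml). Noncompartmental analysis; n=5–9.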

[8] = AUC (infinity) in MDR1A knockout Sprague-Dawley rat at 5 mg/kg, po by LC-MS/MS analysis; parameters: time infinity, dose 5 mg/kg, route oral; conditions: plasma
[9] = AUC (infinity) in BCRP knockout Sprague-Dawley rat at 5 mg/kg, po by LC-MS/MS analysis; parameters: time infinity, dose 5 mg/kg, route oral; conditions: plasma; in short: as §2
[10] = AUC (infinity) in MRP2 knockout Sprague-Dawley rat at 5 mg/kg, po by LC-MS/MS analysis; parameters: time infinity, dose 5 mg/kg, route oral; conditions: plasma; in short: as §2
[11] = Cmax in wild-type Sprague-Dawley rat at 5 mg/kg, po by LC-MS/MS analysis; parameters: dose 5 mg/kg, route oral; conditions: in vivo; in short: as §2
[12] = Cmax in MDR1A knockout Sprague-Dawley rat at 5 mg/kg, po by LC-MS/MS analysis; parameters: dose 5 mg/kg, route oral; conditions: in vivo; in short: as §2
[13] = Cmax in BCRP knockout Sprague-Dawley rat at 5 mg/kg, po by LC-MS/MS analysis; parameters: dose 5 mg/kg, route oral; conditions: in vivo; in short: as §2
[14] = Cmax in MRP2 knockout Sprague-Dawley rat at 5 mg/kg, po by LC-MS/MS analysis; parameters: dose 5 mg/kg, route oral; conditions: in vivo; in short: as §2
[15] = Tmax in wild-type Sprague-Dawley rat at 5 mg/kg, po by LC-MS/MS analysis; parameters: dose 5 mg/kg, route oral; conditions: in vivo; in short: as §2
[16] = Tmax in MDR1A knockout Sprague-Dawley rat at 5 mg/kg, po by LC-MS/MS analysis; parameters: dose 5 mg/kg, route oral; conditions: in vivo
[17] = Tmax in BCRP knockout Sprague-Dawley rat at 5 mg/kg, po by LC-MS/MS analysis; parameters: dose 5 mg/kg, route oral; conditions: in vivo; in short: as §2
[18] = Tmax in MRP2 knockout Sprague-Dawley rat at 5 mg/kg, po by LC-MS/MS analysis; parameters: dose 5 mg/kg, route oral; conditions: in vivo; in short: as §2
[19] = Half life in wild-type Sprague-Dawley rat at 5 mg/kg, po by LC-MS/MS analysis; parameters: dose 5 mg/kg, route oral; conditions: in vivo; in short: as §2
[20] = Half life in MDR1A knockout Sprague-Dawley rat at 5 mg/kg, po by LC-MS/MS analysis; parameters: dose 5 mg/kg, route oral; conditions: in vivo; in short: as §2
[21] = Half life in BCRP knockout Sprague-Dawley rat at 5 mg/kg, po by LC-MS/MS analysis; parameters: dose 5 mg/kg, route oral; conditions: in vivo; in short: as §2
[22] = Half life in MRP2 knockout Sprague-Dawley rat at 5 mg/kg, po by LC-MS/MS analysis; parameters: dose 5 mg/kg, route oral; conditions: in vivo; in short: as §2
[23] = Oral bioavailability in wild-type Sprague-Dawley rat at 5 mg/kg by LC-MS/MS analysis; conditions: in vivo; in short: as §2
[24] = Oral bioavailability in MDR1A knockout Sprague-Dawley rat at 5 mg/kg by LC-MS/MS analysis; conditions: in vivo
[25] = Oral bioavailability in BCRP knockout Sprague-Dawley rat at 5 mg/kg by LC-MS/MS analysis; conditions: in vivo; in short: as §2
[26] = Oral bioavailability in MRP2 knockout Sprague-Dawley rat at 5 mg/kg by LC-MS/MS analysis; conditions: in vivo; in short: as §2

Compound `CC(=O)O[C@H]1C(=O)[C@@]2(C)[C@H]([C@H](OC(=O)c3ccccc3)[C@]3(O)C[C@H](OC(=O)[C@H](O)[C@@H](NC(=O)c4ccccc4)c4ccccc4)C(C)=C1C3(C)C)[C@]1(OC(C)=O)CO[C@@H]1C[C@@H]2O` [PACLITAXEL] has a Vd [1] of 28.6 L/kg, a dose excreted at 24 h [2] of 0.5% and a dose excreted at 24 h [3] of 2.3%. It also gave a dose excreted at 24 h [4] of 0.21%, a dose excreted at 24 h [5] of 1% and a dose excreted at 24 h [6] of 2.8%. For the same compound, the AUC(0-inf) [7] was 88 ng·h/mL, the AUC(0-inf) [8] was 746 ng·h/mL and the AUC(0-inf) [9] was 113 ng·h/mL. For the same compound, the AUC(0-inf) [10] was 622 ng·h/mL, the Cmax [11] was 30 ng/mL and the Cmax [12] was 145 ng/mL. It also gave a Cmax [13] of 40 ng/mL, a Cmax [14] of 151 ng/mL and a Tmax [15] of 48 min. The Tmax [16] was 1.2 h, the Tmax [17] was 54 min and the Tmax [18] was 54 min. For the same compound, the half-life [19] was 264 min, the half-life [20] was 600 min and the half-life [21] was 318 min. For the same compound, the half-life [22] was 564 min, the bioavailability [23] was 12% and the bioavailability [24] was 47%. For the same compound, the bioavailability [25] was 13% and the bioavailability [26] was 27%.
